Compound activity deposited in PubChem BioAssay by Broad Institute.
FGF22 binding-1 – binders of recombinant human FGF22 by thermal shift; SYPRO orange fluorescence; percent of sucrose octasulfate shift, DMSO zero; AID 651658; activity (Tm shift, normalised), % at 9.99 µM; Q9HCT0; hit rate 1.5% among 340,000;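 active = mean Tm shift, scaled 0 neutral to 100 positive control, at about 1.3% or above, every replicate too, limit read from the data; inconclusive = no clear call, values can overlap the other calls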
ERAP1 inh – blocks human ERAP1 aminopeptidase activity. inhibition, % at 10.7 µM. Q9NZ08. recombinant ERAP1, Leu-AMC fluorescence, 60 min. AID 652197. hit rate 0.15% among 340,000;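 active = mean replicate inhibition of at least 30%, or all replicates individually reaching that 30% level; inactive = mean below 30% and not every replicate reaching it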;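 note: 0% = neutral control wells and 100% = L-leucinethiol positive control wells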
Target sequence (Q9NZ08 whole entry, looked up): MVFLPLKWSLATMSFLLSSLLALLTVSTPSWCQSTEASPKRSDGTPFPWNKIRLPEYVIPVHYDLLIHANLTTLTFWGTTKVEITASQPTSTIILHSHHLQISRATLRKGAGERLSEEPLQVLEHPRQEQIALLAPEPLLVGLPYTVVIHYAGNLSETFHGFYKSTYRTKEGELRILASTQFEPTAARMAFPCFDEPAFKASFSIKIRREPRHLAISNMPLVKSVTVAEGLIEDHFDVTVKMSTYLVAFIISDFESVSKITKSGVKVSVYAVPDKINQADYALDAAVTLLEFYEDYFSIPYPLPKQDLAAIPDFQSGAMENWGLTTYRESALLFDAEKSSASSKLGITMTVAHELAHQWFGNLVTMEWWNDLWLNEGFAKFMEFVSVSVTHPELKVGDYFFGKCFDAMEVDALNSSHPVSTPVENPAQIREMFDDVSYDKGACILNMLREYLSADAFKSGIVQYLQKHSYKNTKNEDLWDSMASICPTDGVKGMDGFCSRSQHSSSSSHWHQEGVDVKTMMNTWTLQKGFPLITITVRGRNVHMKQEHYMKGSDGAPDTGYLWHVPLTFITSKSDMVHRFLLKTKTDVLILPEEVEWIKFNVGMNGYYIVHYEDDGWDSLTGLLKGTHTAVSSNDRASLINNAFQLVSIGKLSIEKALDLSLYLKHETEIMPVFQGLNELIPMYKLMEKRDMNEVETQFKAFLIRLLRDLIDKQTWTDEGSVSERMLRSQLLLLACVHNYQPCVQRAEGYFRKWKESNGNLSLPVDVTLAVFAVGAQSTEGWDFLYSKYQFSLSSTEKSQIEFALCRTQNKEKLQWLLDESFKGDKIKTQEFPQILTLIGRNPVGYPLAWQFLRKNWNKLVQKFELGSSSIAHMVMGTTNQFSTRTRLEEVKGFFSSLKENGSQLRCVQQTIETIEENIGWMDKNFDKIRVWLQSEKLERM
DENV2 CPE rescue – inhibitors of DENV2 cytopathic effect; CPE inhibition, % at 9.99 µM; AID 651640; DENV2-infected cells, cytopathic effect rescue, plate reader; hit rate 1.7% among 350,000; in the data active = CPE inhibition above about 20%, passing the limit was not always enough; inconclusive = no clear call, values can overlap the other calls; tested in BHK-21 cells;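 note: 0% = median of neutral control wells and 100% = median of positive control wells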
E-sel inducer – E-selectin induction on HUVECs | P16581 | HUVEC E-selectin immunofluorescence imaging; normalized: neutral wells 0, TNF-alpha wells 100 | activation, % at 7.58 µM | hit rate 0.37% among 260,000 | AID 686992;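 active = mean E-selectin-positive cell signal at least 10% of the positive control, reached in at least 60% of replicates, without over 20% cell loss; inconclusive = no rule given, readout overlaps actives, possibly toxicity-flagged; inactive = the rest, including those meeting only one limit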
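Test system – human umbilical vein endothelial cells (HUVEC), E-selectin induction · Input – 3,000 HUVEC seeded per well · Buffer or medium – EGM-2, gelatin · Compound dosing – single-point compound dose · Detection – immunofluorescence imaging · Measure – percent E-selectin-positive cells · Controls – TNF-alpha high, DMSO low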
F508del corr – correctors of CFTR F508del function in bronchial epithelial cells; CFBE cells, YFP halide quenching; stimulated with forskolin plus potentiator P3; % fluorescence drop versus neutral controls; activity (quench increase), % at 7.58 µM; hit rate 0.36% among 350,000;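 active = mean added fluorescence quench of at least 8% versus neutral control, with both replicates also reaching 8%; inconclusive = only one of the mean or replicate conditions met; inactive = mean below 8% and not both replicates reaching 8%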;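 note: cells transiently co-express mutant CFTR-F508del with the halide-sensitive YFP; corrector assay measuring rescue of mutant channel to the surface after 24 h compound exposure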
FGF22 binding-2 – binders of human FGF22 by thermal shift | recombinant FGF22 thermal shift, SYPRO orange fluorescence | hit rate 2% among 1,000 | shares compounds with FGF22 binding-1 | thermal shift activity, °C (ΔTm) at 38 µM;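 active = fitted rise in melting shift crosses a set limit at or below the top valid dose tested; inconclusive = flat fit at mid-level activity, or a poor quality fit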
FGF22 TSA – FGF22 (human) binding by thermal shift. 50 tested, under 10 active. AID 743017. shares compounds with FGF22 binding-1. Tm shift (activity), % at 38 µM. Thermal shift assay, SYPRO orange, melting temperature shift;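 active = compounds whose fitted dose curve of melting temperature shift rises past a set threshold within the tested doses; inconclusive = flat curve at moderate activity, or poor curve fit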
SYPRO no-protein – shows thermal shift signal without protein, FGF22 counter-screen; AC50, µM (series often up to 38 µM); shares compounds with FGF22 binding-1; compound-only SYPRO orange thermal shift counter-screen, no protein; hit rate 2% among 1,000; AID 743019;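 active = rising signal whose fitted curve reaches the 0.54 level within the top valid dose, showing a melting point, actives reach about 13 µM in these data; inactive = the rest, including activity in the opposite direction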; note: value is where the raw curve crosses a fixed level and not half-maximal
* marks the source's active call; other numbers are inactive results; i = inactive; u = inconclusive; x = no result shown; [ ] = another dose, or the depositor's remark. The list is not random: actives were taken first. Their share in the collection is about 3.7%.

SMILES	FGF22 binding-1	ERAP1 inh	DENV2 CPE rescue	E-sel inducer	F508del corr	FGF22 binding-2	SYPRO no-protein	others
Cc1ccc(NC(=O)COC(=O)Cn2cnc3c2c(=O)n(C)c(=O)n3C)cc1Cl	1	-2	-3	3	-2	x	x
C[C@@H]1CN([C@@H](C)CO)C(=O)Cc2cc(NC(=O)Cc3ccccc3)ccc2O[C@H]1CN(C)S(=O)(=O)c1cccs1	0	1	-3	0	3	x	x
O=C(NCC1CC1)c1onc(CSc2ccc(F)cc2)c1C(=O)NCC1CC1	37*	1	-12	0	1	-0.12	11µM*
Cc1noc(C)c1NC(=O)N(C)C[C@H]1Oc2c(NC(=O)Nc3ccccc3)cccc2C(=O)N([C@H](C)CO)C[C@H]1C	x	x	x	0	-3	x	x
Cc1noc(C)c1S(=O)(=O)Nc1ccc2c(c1)C(=O)N([C@H](C)CO)C[C@@H](C)[C@@H](CN(C)S(=O)(=O)c1cccs1)OCCCC[C@@H](C)O2	0	x	-6	x	0	x	x
C[C@H](CO)N1C[C@H](C)[C@H](CN(C)C)Oc2ccc(NC(=O)NC3CCCCC3)cc2CC1=O	2.0*	-2	4	0	-5	0.097[42 µM]	i
COc1cc(-c2nc(C)c(C(C)=O)n2O)ccc1OCC(=O)Nc1ccc(Cl)cc1	2.5*	2	u	5	0	-0.17	i
COCC(=O)Nc1ccc2c(c1)[C@H]1C[C@@H](CC(=O)NCc3ccccn3)O[C@H](CO)[C@H]1O2	1.3*	3	4	1	-3	-0.032	i
C/C(=N\NC(=O)COc1ccc(C)cc1C(C)C)c1cc2ccccc2o1	20*	-4	-2	x	2	-0.056	i
CN(C)CC(=O)N[C@@H]1CC[C@@H](CCNC(=O)Nc2ccc(C(F)(F)F)cc2)O[C@@H]1CO	0	1	7	0	-1	x	x
CC(C)NC(=O)N1C[C@H]2[C@@H](c3ccccc31)[C@H](CO)N2C(=O)c1cccnc1	1.3*	x	4	0	0	-0.023	i
COc1ccc(NC(=O)N(C)C[C@@H]2Oc3ccc(NS(=O)(=O)c4ccccc4)cc3CC(=O)N([C@H](C)CO)C[C@H]2C)cc1	-1	-4	4	0	-2	x	x
CNC[C@H]1Oc2ncc(-c3ccccc3C)cc2C(=O)N([C@@H](C)CO)C[C@H]1C	0	-1	13	0	-2	x	x
C[C@@H]1CN([C@H](C)CO)C(=O)c2ccccc2-c2ccccc2CO[C@H]1CN(C)C(=O)C1CC1	0	1	0	0	1	x	x
Cc1ccc(N(CCC#N)C(=O)COC(=O)c2cc(C)no2)cc1	2.8*	-4	6	-1	2	0.076	i
CSc1ccccc1NC(=O)CO/N=C(\C)c1cc2ccccc2o1	0	8	0	x	x	x	x
Cc1ccc(NC(=O)COC(=O)Cn2cnc3c2c(=O)n(C)c(=O)n3C)cc1F	30*	2	3	x	-3	0.15	i
CN(C)CCN1C(=O)C2C3C=CC(C3)C2C1=O (stereo unspecified)	15*	-3	2	-1	x	-0.047	i
C[C@@H]1CN([C@@H](C)CO)C(=O)c2cccc(NC(=O)C3CCOCC3)c2O[C@@H]1CN(C)CC1CCCCC1	0	-3	-5	3	3	x	x
Cc1[nH]c2ccccc2c1N=Nc1cc(C(=O)O)cc(C(=O)O)c1	1.5*	12	-4	7	1	0.056	i
N#C[C@H]1[C@H](c2ccccc2)[C@H](CO)N1S(=O)(=O)c1ccc(F)cc1	0	2	1	0	3	x	x
c1ccc2[nH]c(CCCc3nc4ccccc4[nH]3)nc2c1	0	0	6	x	x	x	x
COc1ccc(OC)c(NC(=O)CCCC(=O)NC2CCCCC2)c1	0	-2	4	0	-1	x	x
COCC(=O)N1[C@H](CO)[C@H]2c3ccccc3NC[C@H]21	15*	0	32*	0	-1	0.036	i
O=C(Nc1ccccc1F)N1CCCCN2[C@@H](CO)[C@H](c3ccc(C#Cc4ccccc4)cc3)[C@@H]2C1	0	-3	13	0	5	x	x
SMILES	FGF22 binding-1	ERAP1 inh	DENV2 CPE rescue	E-sel inducer	F508del corr	FGF22 binding-2	SYPRO no-protein	others
O=C(O)C[C@@H]1C[C@H]2c3cc(NC(=O)Nc4ccc(C(F)(F)F)cc4)ccc3O[C@H]2[C@@H](CO)O1	23*	-2	7	0	-3	-0.17	i
COc1ccc(S(=O)(=O)N/N=c2\oc3c(OC)cccc3cc2S(=O)(=O)c2ccc(C)cc2)cc1OC	1.7*	-1	-4	x	-2	-0.042	i
O=C(NC1CCCCC1)N1CC(=O)N2[C@H](CO)[C@H](c3ccc(-c4cccc(F)c4)cc3)[C@H]2C1	1.4*	0	u	0	-1	0.29[42 µM]	i
CC(C)NC(=O)Nc1ccc2c(c1)C(=O)N([C@@H](C)CO)C[C@@H](C)[C@H](CN(C)C(=O)c1ccncc1)OCCCC[C@@H](C)O2	1	-7	6	0	-1	x	x
O=C(C[C@@H]1CC[C@H]2[C@@H](COC[C@@H](O)CN2C(=O)c2ccccc2F)O1)NCc1ccccc1	1.8*	0	u	0	1	0.033[42 µM]	i
COc1ccc2c3c([nH]c2c1)[C@H](CO)N(C(C)=O)CC31CCN(C(=O)Nc2ccc(F)cc2)CC1	0	2	-3	0	0	x	x
CCn1c(O)c(C=NCc2ccccc2)sc1=S	2.9*	0	3	x	0	0.11	i
C[C@H]1CN([C@@H](C)CO)S(=O)(=O)c2ccc(-c3cccnc3)cc2O[C@H]1CN(C)C(=O)C1CCC1	0	4	-5	-1	1	x	x
O=c1c2ccccc2c(/C=N/c2nnc(Cc3ccccc3)s2)c(O)n1-c1ccc(Cl)cn1	0	0	1	-2	x	x	x
O=C(Nc1ccc(Cl)cc1)N1C[C@@H]2[C@H](c3ccccc31)[C@H](CO)N2C(=O)C1CC1	3.4*	-3	-1	0	0	0.09	i
Cc1c(C=O)c2ccccc2n1CC(=O)NC(C)c1ccccc1 (stereo unspecified)	43*	-4	4	-1	-1	x	x
CCCC#Cc1ccc2c(c1)O[C@H](CN(C)S(=O)(=O)c1cccc(F)c1)[C@@H](C)CN([C@@H](C)CO)S2(=O)=O	-1	-4	-11	0	2	x	x
COc1cc(NC(=O)c2ccc3c(c2)OCCO3)ccc1NC(=O)c1cccs1	2.0*	-14	-4	x	1	-0.2	10µM*
CCCC#Cc1ccc([C@H]2[C@H](CO)N3C(=O)CN(C(=O)NC4CCCC4)C[C@@H]23)cc1	x	0	7	0	-2	x	x
